Tests used:
[1] = system: HCT-116; assay: Antiproliferative activity against human HCT116 cells after 72 hrs; format: functional; settings: HCT-116, 72 h
Outline: (§1)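 HCT-116 cells were kept in McCoy's 5a with 1.5 mM L-glutamine and 5% FBS, and MDA-MB-435 cells in D-MEM with 1.5 mM L-glutamine and 5% FBS, both at 37 °C in humidified 5% CO2. Cells were seeded at 3200 per well, allowed to attach, and given vehicle or drug at 10 nM–3 µM (n = 8) for 72 h. Live cells were read by CellTiter 96 AQueous at 490 nm, and the 50% inhibitory value was taken from the dose–response curve.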

[2] = Displacement of [3H]colchicine from tubulin at 5 uM
[3] = system: MDA-MB-435; assay: Antiproliferative activity against human MDA-MB-435 cells after 72 hrs; format: functional; settings: MDA-MB-435, 72 h; outline: as §1
[4] = Displacement of [3H]colchicine from tubulin at 50 uM
[5] = Inhibition of tubulin polymerization

SMILES | GI50 [1] [µM] | inhibition [2] [%] | GI50 [3] [µM] | inhibition [4] [%] | IC50 [5] [µM]
CC(=O)O[C@H]1C(=O)[C@@]2(C)[C@H]([C@H](OC(=O)c3ccccc3)[C@]3(O)C[C@H](OC(=O)[C@H](O)[C@@H](NC(=O)c4ccccc4)c4ccccc4)C(C)=C1C3(C)C)[C@]1(OC(C)=O)CO[C@@H]1C[C@@H]2O [PACLITAXEL] |  |  | 0.004 |  | 
Cc1ccccc1-c1ccc([C@@H]2NC(=O)c3cc([N+](=O)[O-])ccc3N2)cc1 | 0.1 | 28 | 0.0001 | 66 | 1.1
COc1ccc(/C=C\c2cc(OC)c(OC)c(OC)c2)cc1O |  | 99 |  |  | 

Other lines, results leading:

GI50 [1] [µM] | inhibition [2] [%] | GI50 [3] [µM] | inhibition [4] [%] | IC50 [5] [µM] | SMILES
0.93 | 2.1 | 1.1 | 5.5 | 16 | Cc1ccccc1-c1ccc([C@H]2NC(=O)c3cc([N+](=O)[O-])ccc3N2)cc1
0.3 | 17 | 0.1 | 51 | 1.7 | Cc1ccccc1-c1ccc(C2NC(=O)c3cc([N+](=O)[O-])ccc3N2)cc1 (racemic)

Source: ChEMBL document CHEMBL1155830, “Asymmetric synthesis of 2,3-dihydro-2-arylquinazolin-4-ones: methodology and application to a potent fluorescent tubulin inhibitor with anticancer activity” (J Med Chem, 2008)
